Reference: ChEMBL document CHEMBL2203123, “Synthesis and biological evaluation of some hydrazone derivatives as new anticandidal and anticancer agents” (Eur J Med Chem, 2012)

How the values were obtained:
Candida albicans [1] = assay: Antifungal activity against Candida albicans ATCC 10231 after 24 hrs by microdilution susceptibility assay; format: functional; conditions: ATCC 10231, 24 h
Summary of the method: (§1)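 Broth microdilution in Mueller Hinton Broth, compounds from DMSO stocks diluted serially; inocula standardized to 10^6 CFU/mL (McFarland 0.5) from overnight MHB cultures. Plates held 37 °C for 24 h; MIC taken as first well without turbidity, aided by 1% tetrazolium violet added for 3 h at 37 °C. Ketoconazole reference.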

Candida albicans [2] = assay: Antifungal activity against Candida albicans ATCC 90028 after 24 hrs by microdilution susceptibility assay; format: functional; conditions: ATCC 90028, 24 h; summary of the method: as §1
A549 = assay: Cytotoxicity against human A549 cells after 24 hrs by XTT assay; format: functional, cell-based; conditions: A549, 24 h
Summary of the method: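 A549 cells in RPMI 1640 with 10% fetal calf serum, penicillin/streptomycin, 37 °C, 5% CO2; 20,000 cells/well seeded, after 24 h exposed to compounds at 0.00316 µM-10 mM for 24 h. XTT mitochondrial activity read at 480 nm (reference 680 nm) after 3 h; % inhibition per concentration, IC50 by non-linear regression.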

Nakaseomyces glabratus [3] = assay: Antifungal activity against Candida glabrata Osmangazi University clinical isolate after 24 hrs by microdilution susceptibility assay; format: functional; summary of the method: as §1
Candida parapsilosis = assay: Antifungal activity against Candida parapsilosis NRRL Y-12696 after 24 hrs by microdilution susceptibility assay; format: functional; conditions: Lodderomyces parapsilosis, NRRL Y-12696, 24 h; summary of the method: as §1
Candida albicans [4] = assay: Antifungal activity against Candida albicans clinical isolate after 24 hrs by microdilution susceptibility assay; format: functional; summary of the method: as §1
Cyberlindnera jadinii = assay: Antifungal activity against Candida utilis NRRL Y-900 after 24 hrs by microdilution susceptibility assay; format: functional; conditions: Williopsis jadinii, NRRL Y-900, 24 h; summary of the method: as §1
Pichia kudriavzevii = assay: Antifungal activity against Candida krusei NRRL Y-7179 after 24 hrs by microdilution susceptibility assay; format: functional; conditions: NRRL Y-7179, 24 h; summary of the method: as §1
NIH3T3 = assay: Cytotoxicity against mouse NIH/3T3 cells after 24 hrs by XTT assay; format: cell-based; conditions: NIH3T3, 24 h
Summary of the method: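 Mouse NIH3T3 fibroblasts grown in DMEM with fetal calf serum, penicillin/streptomycin, 37 °C, 5% CO2; 20,000 cells/well, treated after 24 h with 0.00316 µM-10 mM compound for 24 h. Viability via XTT (3 h, OD 480 nm, reference 680 nm); % inhibition computed and IC50 fitted by non-linear regression.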

Nakaseomyces glabratus [5] = assay: Antifungal activity against Candida glabrata Anadolu University clinical isolate after 24 hrs by microdilution susceptibility assay; format: functional; summary of the method: as §1

With Cn1nnnc1SCC(=O)N/N=C/c1cccc(Cl)c1 the MIC (Candida albicans [1]) was over 8000 µg/mL, the MIC (Candida albicans [2]) was over 8000 µg/mL and the IC50 (A549) was 7.5 mM. The MIC (Nakaseomyces glabratus [3]) was over 8000 µg/mL, the MIC (Candida parapsilosis) was over 8000 µg/mL and the MIC (Candida albicans [4]) was over 8000 µg/mL. For the same compound, the MIC (Cyberlindnera jadinii) was over 8000 µg/mL, the MIC (Pichia kudriavzevii) was over 8000 µg/mL and the IC50 (NIH3T3) was 7.5 mM. The MIC (Nakaseomyces glabratus [5]) was over 8000 µg/mL.

Cn1nnnc1SCC(=O)N/N=C/c1ccccc1Br showed an MIC (Candida albicans [1]) of over 8000 µg/mL, an MIC (Candida albicans [2]) of over 8000 µg/mL and an IC50 (A549) of 2 mM. For the same compound, the MIC (Nakaseomyces glabratus [3]) was over 8000 µg/mL, the MIC (Candida parapsilosis) was over 8000 µg/mL and the MIC (Candida albicans [4]) was over 8000 µg/mL. It also gave an MIC (Cyberlindnera jadinii) of over 8000 µg/mL, an MIC (Pichia kudriavzevii) of over 8000 µg/mL and an IC50 (NIH3T3) of 0.02 mM. It also gave an MIC (Nakaseomyces glabratus [5]) of over 8000 µg/mL.

Cn1nnnc1SCC(=O)N/N=C/c1cccc(Br)c1 gave an MIC (Candida albicans [1]) of over 8000 µg/mL, an MIC (Candida albicans [2]) of over 8000 µg/mL and an IC50 (A549) of 0.6 mM. It also gave an MIC (Nakaseomyces glabratus [3]) of over 8000 µg/mL, an MIC (Candida parapsilosis) of over 8000 µg/mL and an MIC (Candida albicans [4]) of over 8000 µg/mL. For the same compound, the MIC (Cyberlindnera jadinii) was over 8000 µg/mL, the MIC (Pichia kudriavzevii) was over 8000 µg/mL and the IC50 (NIH3T3) was 0.316 mM. The MIC (Nakaseomyces glabratus [5]) was over 8000 µg/mL.

In the case of Cn1nnnc1SCC(=O)N/N=C/c1ccccc1O, the MIC (Candida albicans [1]) is reported as over 8000 µg/mL, the MIC (Candida albicans [2]) is reported as over 8000 µg/mL and the IC50 (A549) is reported as over 10 mM. The MIC (Nakaseomyces glabratus [3]) was over 8000 µg/mL, the MIC (Candida parapsilosis) was over 8000 µg/mL and the MIC (Candida albicans [4]) was over 8000 µg/mL. For the same compound, the MIC (Cyberlindnera jadinii) was over 8000 µg/mL, the MIC (Pichia kudriavzevii) was over 8000 µg/mL and the IC50 (NIH3T3) was over 10 mM. It also gave an MIC (Nakaseomyces glabratus [5]) of over 8000 µg/mL.

For Cn1nnnc1SCC(=O)N/N=C/c1cccc(O)c1, the MIC (Candida albicans [1]) was over 8000 µg/mL, the MIC (Candida albicans [2]) was over 8000 µg/mL and the IC50 (A549) was 4.5 mM. For the same compound, the MIC (Nakaseomyces glabratus [3]) was over 8000 µg/mL, the MIC (Candida parapsilosis) was over 8000 µg/mL and the MIC (Candida albicans [4]) was over 8000 µg/mL. The MIC (Cyberlindnera jadinii) was over 8000 µg/mL, the MIC (Pichia kudriavzevii) was over 8000 µg/mL and the IC50 (NIH3T3) was 3.16 mM. The MIC (Nakaseomyces glabratus [5]) was over 8000 µg/mL.

With COc1ccccc1/C=N/NC(=O)CSc1nnnn1C the MIC (Candida albicans [1]) was over 8000 µg/mL, the MIC (Candida albicans [2]) was over 8000 µg/mL and the IC50 (A549) was 7 mM. For the same compound, the MIC (Nakaseomyces glabratus [3]) was over 8000 µg/mL, the MIC (Candida parapsilosis) was over 8000 µg/mL and the MIC (Candida albicans [4]) was over 8000 µg/mL. The MIC (Cyberlindnera jadinii) was over 8000 µg/mL, the MIC (Pichia kudriavzevii) was over 8000 µg/mL and the IC50 (NIH3T3) was 3.16 mM. It also gave an MIC (Nakaseomyces glabratus [5]) of over 8000 µg/mL.

COc1cccc(/C=N/NC(=O)CSc2nnnn2C)c1 was tested, and the MIC (Candida albicans [1]) was over 8000 µg/mL, the MIC (Candida albicans [2]) was over 8000 µg/mL and the IC50 (A549) was over 10 mM. The MIC (Nakaseomyces glabratus [3]) was over 8000 µg/mL, the MIC (Candida parapsilosis) was over 8000 µg/mL and the MIC (Candida albicans [4]) was over 8000 µg/mL. It also gave an MIC (Cyberlindnera jadinii) of over 8000 µg/mL, an MIC (Pichia kudriavzevii) of over 8000 µg/mL and an IC50 (NIH3T3) of 0.6 mM. It also gave an MIC (Nakaseomyces glabratus [5]) of over 8000 µg/mL.

For Cc1ccccc1/C=N/NC(=O)CSc1nnnn1C, the MIC (Candida albicans [1]) was over 8000 µg/mL, the MIC (Candida albicans [2]) was over 8000 µg/mL and the IC50 (A549) was over 10 mM. It also gave an MIC (Nakaseomyces glabratus [3]) of over 8000 µg/mL, an MIC (Candida parapsilosis) of over 8000 µg/mL and an MIC (Candida albicans [4]) of over 8000 µg/mL. The MIC (Cyberlindnera jadinii) was over 8000 µg/mL, the MIC (Pichia kudriavzevii) was over 8000 µg/mL and the IC50 (NIH3T3) was 6.32 mM. For the same compound, the MIC (Nakaseomyces glabratus [5]) was over 8000 µg/mL.

With Cc1cccc(/C=N/NC(=O)CSc2nnnn2C)c1 the MIC (Candida albicans [1]) was over 8000 µg/mL, the MIC (Candida albicans [2]) was over 8000 µg/mL and the IC50 (A549) was 2 mM. It also gave an MIC (Nakaseomyces glabratus [3]) of over 8000 µg/mL, an MIC (Candida parapsilosis) of over 8000 µg/mL and an MIC (Candida albicans [4]) of over 8000 µg/mL. For the same compound, the MIC (Cyberlindnera jadinii) was over 8000 µg/mL, the MIC (Pichia kudriavzevii) was over 8000 µg/mL and the IC50 (NIH3T3) was 6.25 mM. For the same compound, the MIC (Nakaseomyces glabratus [5]) was over 8000 µg/mL.

Cn1nnnc1SCC(=O)N/N=C/c1cccc(Cl)c1Cl gave an MIC (Candida albicans [1]) of over 8000 µg/mL, an MIC (Candida albicans [2]) of over 8000 µg/mL and an IC50 (A549) of 0.632 mM. The MIC (Nakaseomyces glabratus [3]) was over 8000 µg/mL, the MIC (Candida parapsilosis) was over 8000 µg/mL and the MIC (Candida albicans [4]) was over 8000 µg/mL. It also gave an MIC (Cyberlindnera jadinii) of over 8000 µg/mL, an MIC (Pichia kudriavzevii) of over 8000 µg/mL and an IC50 (NIH3T3) of 0.52 mM. For the same compound, the MIC (Nakaseomyces glabratus [5]) was over 8000 µg/mL.

Cn1nnnc1SCC(=O)N/N=C/c1ccc(Cl)cc1Cl was tested, and the MIC (Candida albicans [1]) was over 8000 µg/mL, the MIC (Candida albicans [2]) was over 8000 µg/mL and the IC50 (A549) was 0.5 mM. For the same compound, the MIC (Nakaseomyces glabratus [3]) was over 8000 µg/mL, the MIC (Candida parapsilosis) was over 8000 µg/mL and the MIC (Candida albicans [4]) was over 8000 µg/mL. For the same compound, the MIC (Cyberlindnera jadinii) was over 8000 µg/mL, the MIC (Pichia kudriavzevii) was over 8000 µg/mL and the IC50 (NIH3T3) was 2.14 mM. It also gave an MIC (Nakaseomyces glabratus [5]) of over 8000 µg/mL.

For Cn1nnnc1SCC(=O)N/N=C/c1c(Cl)cccc1Cl, the MIC (Candida albicans [1]) was over 8000 µg/mL, the MIC (Candida albicans [2]) was over 8000 µg/mL and the IC50 (A549) was 1 mM. It also gave an MIC (Nakaseomyces glabratus [3]) of over 8000 µg/mL, an MIC (Candida parapsilosis) of over 8000 µg/mL and an MIC (Candida albicans [4]) of over 8000 µg/mL. For the same compound, the MIC (Cyberlindnera jadinii) was over 8000 µg/mL, the MIC (Pichia kudriavzevii) was over 8000 µg/mL and the IC50 (NIH3T3) was over 10 mM. The MIC (Nakaseomyces glabratus [5]) was over 8000 µg/mL.

In the case of C/C(=N\NC(=O)CSc1nnnn1C)c1ccccc1Cl, the MIC (Candida albicans [1]) is reported as over 8000 µg/mL, the MIC (Candida albicans [2]) is reported as over 8000 µg/mL and the IC50 (A549) is reported as 6.32 mM. The MIC (Nakaseomyces glabratus [3]) was over 8000 µg/mL, the MIC (Candida parapsilosis) was over 8000 µg/mL and the MIC (Candida albicans [4]) was over 8000 µg/mL. The MIC (Cyberlindnera jadinii) was over 8000 µg/mL, the MIC (Pichia kudriavzevii) was over 8000 µg/mL and the IC50 (NIH3T3) was 6 mM. It also gave an MIC (Nakaseomyces glabratus [5]) of over 8000 µg/mL.

C/C(=N\NC(=O)CSc1nnnn1C)c1cccc(Cl)c1 showed an MIC (Candida albicans [1]) of over 8000 µg/mL, an MIC (Candida albicans [2]) of over 8000 µg/mL and an IC50 (A549) of over 10 mM. For the same compound, the MIC (Nakaseomyces glabratus [3]) was over 8000 µg/mL, the MIC (Candida parapsilosis) was over 8000 µg/mL and the MIC (Candida albicans [4]) was over 8000 µg/mL. The MIC (Cyberlindnera jadinii) was over 8000 µg/mL, the MIC (Pichia kudriavzevii) was over 8000 µg/mL and the IC50 (NIH3T3) was 3.4 mM. For the same compound, the MIC (Nakaseomyces glabratus [5]) was over 8000 µg/mL.
